We go through five compounds from ChEMBL document CHEMBL1240455, “Synthesis of 5-[alkoxy-(4-nitro-phenyl)-methyl]-uridines and study of their cytotoxic activity” (Eur J Med Chem, 2010).

In brackets after ≈: the same amount, converted by molar mass.

In general, IC50 refers to the concentration at which inhibition is half-maximal. One may read the MIC as the lowest concentration found to suppress growth.

Test [1] relates to CCRF-CEM. The experiment in a line: Cell cycle arrest in human CEM cells assessed as accumulation at G2/M phase using propidium iodide staining at IC50 concentration after 24 hrs by flow cytometry. Format: functional. (A flow cytometer gives signals particle by particle.)
Test [2] relates to CCRF-CEM. The test can be described thus: Cell cycle arrest in human CEM cells assessed as accumulation at S phase using propidium iodide staining at IC50 concentration after 24 hrs by flow cytometry. Format: functional.
Test [3] has as its system CCRF-CEM. The test can be described thus: Induction of mitotic arrest in human CEM cells assessed as pH3Ser10 positive cells at 5 times IC50 concentration after 24 hrs by flow cytometry. The format is functional.
In test [4] the test system is CCRF-CEM. The test can be described thus: Inhibition of DNA synthesis in human CEM cells assessed as BrDU incorporation using propidium iodide staining at 5 times IC50 concentration after 24 hrs by flow cytometry. Format: functional. Further details: scale not given: the % may be the effect or the level left. The method, boiled down: (§1)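 CEM cells exposed at 1× and 5× IC50 for 3, 6, 9 and 24 h, then pulsed with BrdU for 30 min at 37 °C. Cells fixed overnight in ice-cold 70% ethanol and DNA denatured in 2 M HCl for 30 min. Neutralised with 0.1 M sodium borate, then stained with anti-BrdU antibody, FITC secondary, and propidium iodide/RNase. Read by flow cytometry at 488 nm.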

Test [5] has as its system CCRF-CEM. The experiment in a line: Cell cycle arrest in human CEM cells assessed as accumulation at G0/G1 phase using propidium iodide staining at IC50 concentration after 24 hrs by flow cytometry. The format is functional.
The subject of a further test is A549. The test can be described thus: Cytotoxicity against human A549 cells after 72 hrs by MTT assay. Format: functional, cell-based. The method, boiled down:
(§2)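 Cells seeded at 2500–30,000 per well by cell type and pre-incubated 24 h at 37 °C, 5% CO2. Compounds dissolved in 10% DMSO, added as four-fold dilutions at time zero, tested in quadruplicate. Exposure 72 h at 37 °C, 5% CO2, 100% humidity. MTT then added for 1–4 h, formazan dissolved overnight at 37 °C, OD read at 540 nm. IC50 taken from dose-response curves relative to control wells.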
A general note: Tetrazolium dyes change colour on reduction, which living cells bring about.

Test [6] deals with CCRF-CEM. The experiment in a line: Inhibition of RNA synthesis in human CEM cells assessed as BrU incorporation using propidium iodide staining at 5 times IC50 concentration after 24 hrs by flow cytometry. Format: functional. Further details: scale not given: the % may be the effect or the level left. The method, boiled down: (§3)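 RNA synthesis measured by flow cytometry of incorporated 5-bromouridine, detected with a cross-reacting anti-BrdU antibody. CEM cells exposed at 1× and 5× IC50 for 3, 6, 9 and 24 h and pulsed for 30 min at 37 °C before harvest. Fixed 15 min in 1% paraformaldehyde/0.05% NP-40 in PBS and stored at 4 °C at least overnight. Stained with primary and FITC secondary antibodies, 30 min each at room temperature.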

Test [7] concerns K562. The experiment in a line: Cytotoxicity against human paclitaxel-resistant K562 cells after 72 hrs by MTT assay. The format is functional, cell-based. The method, boiled down:
as §2

The subject of test [8] is CCRF-CEM. The test can be described thus: Inhibition of DNA synthesis in human CEM cells assessed as BrDU incorporation using propidium iodide staining at IC50 concentration after 24 hrs by flow cytometry. The format is functional. Further details: scale not given: the % may be the effect or the level left. The method, boiled down:
as §1

Test [9] deals with CCRF-CEM. The test can be described thus: Inhibition of RNA synthesis in human CEM cells assessed as BrU incorporation using propidium iodide staining at IC50 concentration after 24 hrs by flow cytometry. Format: functional. Further details: scale not given: the % may be the effect or the level left. The method, boiled down: as §3
The test system of test [10] is CCRF-CEM. The test can be described thus: Induction of apoptosis in human CEM cells using propidium iodide staining at IC50 concentration after 24 hrs by flow cytometry. The format is functional.
Test [11] is described as follows: Cytotoxicity against human CEM-DNR-B cells after 72 hrs by MTT assay. Format: functional, cell-based. The method, boiled down: as §2
The test system of test [12] is Staphylococcus aureus. The experiment in a line: Antimicrobial activity against methicillin-resistant Staphylococcus aureus after 24 hrs. Format: functional.
Test [13] relates to K562. The experiment in a line: Cytotoxicity against human K562 cells after 72 hrs by MTT assay. Format: functional, cell-based. The method, boiled down: as §2
In test [14] the test system is CCRF-CEM. The test can be described thus: Induction of apoptosis in human CEM cells using propidium iodide staining at 5 times IC50 concentration after 24 hrs by flow cytometry. The format is functional.
The subject of test [15] is CCRF-CEM. The test can be described thus: Cytotoxicity against human CEM cells after 72 hrs by MTT assay. The format is functional, cell-based. The method, boiled down:
as §2

The subject of test [16] is CCRF-CEM. The experiment in a line: Induction of mitotic arrest in human CEM cells assessed as pH3Ser10 positive cells at IC50 concentration after 24 hrs by flow cytometry. The format is functional.
Test [17] has as its system Staphylococcus haemolyticus. The experiment in a line: Antimicrobial activity against Staphylococcus haemolyticus after 24 hrs. Format: functional. The method, boiled down:
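MIC taken as the lowest concentration preventing bacterial growth after 24 h incubation at 37 °C. Strains came from the Czech Collection of Microorganisms or from clinical isolates of hospital patients.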

Test [18] deals with Staphylococcus aureus. The test can be described thus: Antimicrobial activity against Staphylococcus aureus CCM 3953 after 24 hrs. Format: functional. As to conditions: CCM 3953, 24 h.
The next test has as its system Enterococcus faecalis. The experiment in a line: Antimicrobial activity against Enterococcus faecalis CCM 4224 after 24 hrs. The conditions noted are these: CCM 4224, 24 h. Format: functional.
Test [19] relates to CCRF-CEM. The test can be described thus: Cell cycle arrest in human CEM cells assessed as accumulation at G0/G1 phase using propidium iodide staining at 5 times IC50 concentration after 24 hrs by flow cytometry. Format: functional. The method, boiled down:
(§4)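 CEM T-lymphoblastic leukemia cells were exposed to compound at 1× and 5× IC50 over a 24 h interval. DNA content was measured by flow cytometry with a 488 nm laser.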

Test [20] deals with CCRF-CEM. The experiment in a line: Cell cycle arrest in human CEM cells assessed as accumulation at S phase using propidium iodide staining at 5 times IC50 concentration after 24 hrs by flow cytometry. The format is functional. The method, boiled down: as §4
The test system of test [21] is CCRF-CEM. The experiment in a line: Cell cycle arrest in human CEM cells assessed as accumulation at G2/M phase using propidium iodide staining at 5 times IC50 concentration after 24 hrs by flow cytometry. Format: functional. The method, boiled down: as §4

As for `CCCCCCCCCOC(c1ccc([N+](=O)[O-])cc1)c1cn([C@@H]2O[C@H](CO)[C@@H](O)[C@H]2O)c(=O)[nH]c1=O` (stereo in doubt; (+)-7i), the Activity is 11.25% in the test on CCRF-CEM [1]; 47.81% with CCRF-CEM [2]; 0.25% in the test with CCRF-CEM [3]; 2.95% in the test with CCRF-CEM [4]; 40.95% in the test on CCRF-CEM [5]; 0.8% in the test on CCRF-CEM [6]. The Activity is given as 52.17% with CCRF-CEM [8]; 60.22% in the test with CCRF-CEM [9]; 4% with CCRF-CEM [10]; 83% in the test with CCRF-CEM [14]; 1.66% in the test on CCRF-CEM [16]. In addition, the IC50 in the test on A549 (Homo sapiens, A549, 72 h) amounted to 23.1 µM; with K562 [7] (Homo sapiens, K562, 72 h), 14.6 µM; in test [11] (Homo sapiens, 72 h) it was 32.3 µM; in the test on K562 [13] (Homo sapiens, K562, 72 h) it was 10.9 µM; in the test with CCRF-CEM [15] (Homo sapiens, CCRF-CEM, 72 h) it was 7.9 µM. In addition, the minimal inhibitory concentration (MIC) with Staphylococcus aureus [12] was 50 µM (≈ 26.1 µg/mL); in test [17] it was 100 µM (≈ 52.2 µg/mL); against Staphylococcus aureus [18], 50 µM (≈ 26.1 µg/mL); in the test on Enterococcus faecalis, 50 µM (≈ 26.1 µg/mL).
`CCCCCCCOC(c1ccc([N+](=O)[O-])cc1)c1cn([C@@H]2O[C@H](CO)[C@@H](O)[C@H]2O)c(=O)[nH]c1=O` (stereo in doubt; (-)-8g): the half-inhibitory concentration (IC50) with A549 (a549) is 69.9 µM; in the test on K562 [7] (k562) it was 52.3 µM; in test [11], 95.6 µM; in the test on K562 [13] (k562), 36.7 µM; in the test on CCRF-CEM [15] (ccrf-cem), 29 µM.
Regarding `CCCCCCCCOC(c1ccc([N+](=O)[O-])cc1)c1cn([C@@H]2O[C@H](CO)[C@@H](O)[C@H]2O)c(=O)[nH]c1=O` (stereo in doubt; (-)-8h), the Activity was determined as 11.33% with CCRF-CEM [1]; 48.56% in the test with CCRF-CEM [2]; 0.01% with CCRF-CEM [3]; 6.67% with CCRF-CEM [4]; 40.02% in the test on CCRF-CEM [5]; 1.61% in the test with CCRF-CEM [6]. Besides, the Activity in the test with CCRF-CEM [8] stood at 48.73%; in the test with CCRF-CEM [9] it was 56.18%; in the test on CCRF-CEM [10], 5%; with CCRF-CEM [14] it was 71%; with CCRF-CEM [16], 1.68%. The concentration for half-maximal inhibition (IC50) turned out to be 39.7 µM with A549 (a549); 34.4 µM in the test with K562 [7] (k562); 36.6 µM in test [11]; 24.7 µM in the test on K562 [13] (k562); 16.9 µM in the test on CCRF-CEM [15] (ccrf-cem).
As for `Nc1nc(F)nc2c1ncn2[C@@H]1O[C@H](CO)[C@@H](O)[C@@H]1O` [FLUDARABINE], the Activity in the test with CCRF-CEM [1] came out at 19.5%; in the test on CCRF-CEM [2], 40.84%; in the test on CCRF-CEM [3], 0.01%; in the test on CCRF-CEM [4] it was 10.37%; in the test with CCRF-CEM [5], 39.66%; with CCRF-CEM [6], 8.92%. For the same compound, the Activity in the test on CCRF-CEM [8] was found to be 14.12%; in the test with CCRF-CEM [9], 7.62%; with CCRF-CEM [10] it was 62.1%; with CCRF-CEM [19], 42.11%; with CCRF-CEM [14], 74.84%; with CCRF-CEM [16], 0.28%. Also, the Activity in the test on CCRF-CEM [20] turned out to be 52.94%; in the test on CCRF-CEM [21], 4.95%. Besides, the IC50 in the test with A549 (Homo sapiens, A549, 72 h) worked out at 47.4 µM; in the test with K562 [7] (Homo sapiens, K562, 72 h), 0.26 µM; in test [11] (Homo sapiens, 72 h), 1.01 µM; in the test with K562 [13] (Homo sapiens, K562, 72 h), 267 µM; in the test on CCRF-CEM [15] (Homo sapiens, CCRF-CEM, 72 h), 19.5 µM.
In the case of `Nc1nc2[nH]cnc2c(=S)[nH]1` [THIOGUANINE], the Activity in the test with CCRF-CEM [1] is recorded as 7.19%; with CCRF-CEM [2] it was 49.39%; in the test with CCRF-CEM [3] it was 0.43%; in the test with CCRF-CEM [4], 19.82%; with CCRF-CEM [5], 43.42%; with CCRF-CEM [6], 48.93%. Besides, the Activity in the test on CCRF-CEM [8] was determined as 35.32%; in the test with CCRF-CEM [9], 45.84%; in the test with CCRF-CEM [10], 11.27%; in the test with CCRF-CEM [19] it was 43.58%; in the test on CCRF-CEM [14], 18.69%; with CCRF-CEM [16], 1.21%. Besides, the values for the Activity in the test on CCRF-CEM [20] and with CCRF-CEM [21] were 46.47% and 9.95%, respectively. Further, the IC50 in the test with A549 (Homo sapiens, A549, 72 h) is 2.82 µM; in the test on K562 [7] (Homo sapiens, K562, 72 h), 3.9 µM; in test [11] (Homo sapiens, 72 h), 9.47 µM; in the test on K562 [13] (Homo sapiens, K562, 72 h), 1.54 µM; with CCRF-CEM [15] (Homo sapiens, CCRF-CEM, 72 h), 2.98 µM.
